Measured values as given in ChEMBL document CHEMBL4257488, “Synthesis and evaluation of nuciferine and roemerine enantiomers as 5-HT2 and α1 receptor antagonists” (Medchemcomm, 2018).

Tests used:
Homo sapiens [1] = species: Homo sapiens; test: Selectivity ratio of Kb for human 5-HT2B receptor to Kb for human 5-HT2C receptor
Procedure, shortened: (§1)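 Ratio of the Kb at receptor Y to the Kb at receptor X. Each Kb came from TGFα-shedding antagonist curves in transfected HEK293 cells, converted from IC50 with the modified Gaddum equation IC50/([A]/EC50 − 1).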

[2] = molecular target: T1, Alpha-1D adrenergic receptor (Homo sapiens) (UniProt P25100); test: Antagonist activity at human adrenergic alpha1D receptor expressed in HEK293 cells assessed as inhibition of noradrenaline-induced receptor activation preincubated for 15 mins followed by noradrenaline addition and measured after 1 hr by TGFalpha shedding assay
T1 sequence (whole entry): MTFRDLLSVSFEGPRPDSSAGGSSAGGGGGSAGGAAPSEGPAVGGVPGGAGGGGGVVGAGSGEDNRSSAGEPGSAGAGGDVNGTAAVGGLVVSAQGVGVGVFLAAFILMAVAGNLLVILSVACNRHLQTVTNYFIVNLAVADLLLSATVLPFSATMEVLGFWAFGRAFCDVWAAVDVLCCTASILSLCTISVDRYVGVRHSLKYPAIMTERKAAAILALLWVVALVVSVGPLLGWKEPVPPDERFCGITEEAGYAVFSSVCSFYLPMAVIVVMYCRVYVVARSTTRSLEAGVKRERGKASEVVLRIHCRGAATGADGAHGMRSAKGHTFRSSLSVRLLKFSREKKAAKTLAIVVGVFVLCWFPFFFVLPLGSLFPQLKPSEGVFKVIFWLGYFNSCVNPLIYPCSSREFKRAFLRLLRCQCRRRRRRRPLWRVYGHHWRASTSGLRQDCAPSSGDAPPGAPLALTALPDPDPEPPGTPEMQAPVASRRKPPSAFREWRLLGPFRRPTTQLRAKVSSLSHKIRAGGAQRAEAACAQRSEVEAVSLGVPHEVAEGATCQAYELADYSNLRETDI

[3] = molecular target: T2, 5-hydroxytryptamine receptor 2C (Homo sapiens) (UniProt P28335); test: Antagonist activity at human 5-HT2C receptor expressed in HEK293 cells assessed as inhibition of serotonin-induced receptor activation preincubated for 15 mins followed by serotonin addition and measured after 1 hr by TGFalpha shedding assay; format: functional, cell-based
T2 sequence (whole entry): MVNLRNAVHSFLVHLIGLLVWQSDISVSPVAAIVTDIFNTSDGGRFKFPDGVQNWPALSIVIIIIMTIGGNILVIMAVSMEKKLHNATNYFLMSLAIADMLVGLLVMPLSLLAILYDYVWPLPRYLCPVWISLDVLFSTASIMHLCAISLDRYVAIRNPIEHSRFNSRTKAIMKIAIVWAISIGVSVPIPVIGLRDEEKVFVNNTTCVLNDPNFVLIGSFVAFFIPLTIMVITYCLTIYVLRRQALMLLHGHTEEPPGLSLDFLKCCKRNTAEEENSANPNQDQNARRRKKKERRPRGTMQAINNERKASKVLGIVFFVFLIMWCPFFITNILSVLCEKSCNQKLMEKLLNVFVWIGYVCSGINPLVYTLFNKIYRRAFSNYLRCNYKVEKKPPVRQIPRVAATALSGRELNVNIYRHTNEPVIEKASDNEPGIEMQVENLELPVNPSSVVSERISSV
Procedure, shortened: (§2)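 HEK293 cells were co-transfected with the receptor construct and alkaline phosphatase-tagged TGFα, then seeded in HBSS. Cells were pretreated 15 min with compound (0.1 nM–30 µM final), then given serotonin at final 1 µM (5-HT2A) or 0.1 µM (5-HT2B, 5-HT2C) for 1 h at 37 °C. Readout was supernatant/total AP activity (p-nitrophenol, 405 nm), normalised to maximal agonist response, in triplicate. Kb came from IC50 via the modified Gaddum equation.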

[4] = molecular target: T3, Alpha-1A adrenergic receptor (Homo sapiens) (UniProt P35348); test: Antagonist activity at human adrenergic alpha1A receptor expressed in HEK293 cells assessed as inhibition of noradrenaline-induced receptor activation preincubated for 15 mins followed by noradrenaline addition and measured after 1 hr by TGFalpha shedding assay
T3 sequence (whole entry): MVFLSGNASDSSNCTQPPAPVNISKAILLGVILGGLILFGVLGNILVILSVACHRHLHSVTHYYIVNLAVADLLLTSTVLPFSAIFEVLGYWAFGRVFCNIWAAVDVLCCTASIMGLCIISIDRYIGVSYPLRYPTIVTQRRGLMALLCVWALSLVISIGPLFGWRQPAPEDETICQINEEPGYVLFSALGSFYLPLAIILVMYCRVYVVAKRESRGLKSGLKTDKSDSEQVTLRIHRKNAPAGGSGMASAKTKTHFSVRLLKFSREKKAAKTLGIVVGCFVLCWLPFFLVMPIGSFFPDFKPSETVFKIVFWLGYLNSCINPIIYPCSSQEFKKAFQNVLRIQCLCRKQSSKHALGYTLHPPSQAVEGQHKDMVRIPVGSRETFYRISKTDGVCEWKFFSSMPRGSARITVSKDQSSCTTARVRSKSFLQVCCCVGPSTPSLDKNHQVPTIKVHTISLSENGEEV

[5] = molecular target: Serotonin 2 receptors; 5-HT2a & 5-HT2c (Homo sapiens) (UniProt P28223+P28335); test: Selectivity ratio of Kb for human 5-HT2C receptor to Kb for human 5-HT2A receptor; procedure, shortened: as §1
Homo sapiens [6] = species: Homo sapiens; test: Selectivity ratio of Kb for human adrenergic alpha1A receptor to Kb for human 5-HT2A receptor; procedure, shortened: as §1
[7] = molecular target: 5-hydroxytryptamine receptor 2A (Homo sapiens) (UniProt P28223); test: Antagonist activity at human 5-HT2A receptor expressed in HEK293 cells assessed as inhibition of serotonin-induced receptor activation preincubated for 15 mins followed by serotonin addition and measured after 1 hr by TGFalpha shedding assay; format: functional, cell-based
Procedure, shortened: as §2, with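 “°C.” for “°C. Readout was supernatant/total AP activity (p-nitrophenol, 405 nm), normalised to maximal agonist response, in triplicate.”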

[8] = molecular target: T4, Alpha-1B adrenergic receptor (Homo sapiens) (UniProt P35368); test: Antagonist activity at human adrenergic alpha1B receptor expressed in HEK293 cells assessed as inhibition of noradrenaline-induced receptor activation preincubated for 15 mins followed by noradrenaline addition and measured after 1 hr by TGFalpha shedding assay
T4 sequence (whole entry): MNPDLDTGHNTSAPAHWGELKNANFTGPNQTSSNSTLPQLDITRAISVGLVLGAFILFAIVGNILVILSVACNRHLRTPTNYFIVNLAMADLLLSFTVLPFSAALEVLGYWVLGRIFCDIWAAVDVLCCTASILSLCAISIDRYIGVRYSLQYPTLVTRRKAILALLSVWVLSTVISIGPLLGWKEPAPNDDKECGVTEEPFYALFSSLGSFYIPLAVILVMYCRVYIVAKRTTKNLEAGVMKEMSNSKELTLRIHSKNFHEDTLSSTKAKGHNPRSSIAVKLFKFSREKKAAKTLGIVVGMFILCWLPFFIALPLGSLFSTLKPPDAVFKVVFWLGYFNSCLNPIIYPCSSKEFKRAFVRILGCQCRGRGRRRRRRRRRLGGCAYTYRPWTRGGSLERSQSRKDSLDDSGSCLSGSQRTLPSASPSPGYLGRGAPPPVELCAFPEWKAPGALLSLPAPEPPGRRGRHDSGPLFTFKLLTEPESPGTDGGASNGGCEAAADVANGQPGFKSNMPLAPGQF

Homo sapiens [9] = species: Homo sapiens; test: Selectivity ratio of Kb for human 5-HT2B receptor to Kb for human 5-HT2A receptor; procedure, shortened: as §1
Homo sapiens [10] = species: Homo sapiens; test: Selectivity ratio of Kb for human adrenergic alpha1D receptor to Kb for human adrenergic alpha1A receptor; procedure, shortened: as §1
Homo sapiens [11] = species: Homo sapiens; test: Selectivity ratio of Kb for human adrenergic alpha1D receptor to Kb for human adrenergic alpha1B receptor; procedure, shortened: as §1
[12] = molecular target: 5-hydroxytryptamine receptor 2B (Homo sapiens) (UniProt P41595); test: Antagonist activity at human 5-HT2B receptor expressed in HEK293 cells assessed as inhibition of serotonin-induced receptor activation preincubated for 15 mins followed by serotonin addition and measured after 1 hr by TGFalpha shedding assay; format: functional, cell-based
Procedure, shortened: as §2, with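 “°C.” for “°C. Readout was supernatant/total AP activity (p-nitrophenol, 405 nm), normalised to maximal agonist response, in triplicate.”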

Homo sapiens [13] = species: Homo sapiens; test: Selectivity ratio of Kb for human adrenergic alpha1B receptor to Kb for human adrenergic alpha1A receptor; procedure, shortened: as §1
Homo sapiens [14] = species: Homo sapiens; test: Selectivity ratio of Kb for human adrenergic alpha1B receptor to Kb for human 5-HT2A receptor; procedure, shortened: as §1
Homo sapiens [15] = species: Homo sapiens; test: Selectivity ratio of Kb for human adrenergic alpha1D receptor to Kb for human 5-HT2C receptor; procedure, shortened: as §1
[16] = molecular target: T5, Alpha-1D adrenergic receptor (Homo sapiens, UniProt P25100); test: Displacement of [125I]-HEAT from human adrenergic alpha1D receptor expressed in rat-1 cells; format: cell-based
T5 sequence (P25100 whole entry): T1 sequence (whole entry)

[17] = molecular target: T6, Alpha-1B adrenergic receptor (Homo sapiens, UniProt P35368); test: Displacement of [125I]-HEAT from human adrenergic alpha1B receptor expressed in rat-1 cells; format: cell-based
T6 sequence (P35368 whole entry): T4 sequence (whole entry)

[18] = molecular target: T7, Alpha-1A adrenergic receptor (Homo sapiens, UniProt P35348); test: Displacement of [125I]-HEAT from human adrenergic alpha1A receptor expressed in rat-1 cells; format: cell-based
T7 sequence (P35348 whole entry): T3 sequence (whole entry)

Homo sapiens [19] = species: Homo sapiens; test: Selectivity ratio of Kb for human adrenergic alpha1B receptor to Kb for human 5-HT2C receptor; procedure, shortened: as §1
Homo sapiens [20] = species: Homo sapiens; test: Selectivity ratio of Kb for human adrenergic alpha1D receptor to Kb for human 5-HT2A receptor; procedure, shortened: as §1
Homo sapiens [21] = species: Homo sapiens; test: Selectivity ratio of Kb for human adrenergic alpha1A receptor to Kb for human 5-HT2C receptor; procedure, shortened: as §1

Sequence of 5-hydroxytryptamine receptor 2B (Homo sapiens) (P41595 whole entry): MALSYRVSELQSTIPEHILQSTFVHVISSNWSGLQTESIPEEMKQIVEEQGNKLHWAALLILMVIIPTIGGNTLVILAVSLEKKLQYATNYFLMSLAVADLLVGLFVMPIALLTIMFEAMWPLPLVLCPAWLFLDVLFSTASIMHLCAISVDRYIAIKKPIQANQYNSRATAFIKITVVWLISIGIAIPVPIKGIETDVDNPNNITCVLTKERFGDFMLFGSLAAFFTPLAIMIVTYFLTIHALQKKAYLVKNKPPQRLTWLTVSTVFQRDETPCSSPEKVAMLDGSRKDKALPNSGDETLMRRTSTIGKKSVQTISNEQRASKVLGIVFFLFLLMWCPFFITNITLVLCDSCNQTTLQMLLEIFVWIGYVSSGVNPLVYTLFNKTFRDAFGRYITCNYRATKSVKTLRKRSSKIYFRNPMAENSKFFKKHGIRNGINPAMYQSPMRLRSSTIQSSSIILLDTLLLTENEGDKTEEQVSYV
Sequence of 5-hydroxytryptamine receptor 2A (Homo sapiens) (P28223 whole entry): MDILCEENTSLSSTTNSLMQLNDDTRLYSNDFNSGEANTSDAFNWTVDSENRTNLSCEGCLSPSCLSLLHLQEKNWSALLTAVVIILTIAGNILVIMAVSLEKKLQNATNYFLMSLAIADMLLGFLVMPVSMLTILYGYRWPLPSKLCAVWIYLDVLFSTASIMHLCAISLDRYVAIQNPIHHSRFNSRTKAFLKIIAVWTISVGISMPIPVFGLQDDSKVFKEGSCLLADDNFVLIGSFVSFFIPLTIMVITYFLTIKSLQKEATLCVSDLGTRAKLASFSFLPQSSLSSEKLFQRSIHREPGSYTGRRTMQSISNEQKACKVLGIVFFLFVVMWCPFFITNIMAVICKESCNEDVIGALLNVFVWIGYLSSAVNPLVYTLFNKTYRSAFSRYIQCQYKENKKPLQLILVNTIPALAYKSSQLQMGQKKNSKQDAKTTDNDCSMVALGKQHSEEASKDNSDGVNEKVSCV
Sequence of Serotonin 2 receptors; 5-HT2a & 5-HT2c (Homo sapiens) (P28223 whole entry, looked up, one chain of several): as the sequence (P28223 whole entry) above

| Compound | Selectivity ratio (Homo sapiens [1]) | Kb [2] [nM] | pKb [2] | Kb [3] [nM] | pKb [3] | Kb [4] [nM] | pKb [4] | Selectivity ratio [5] | Selectivity ratio (Homo sapiens [6]) | Kb [7] [nM] | pKb [7] | Kb [8] [nM] | pKb [8] | Selectivity ratio (Homo sapiens [9]) | Selectivity ratio (Homo sapiens [10]) | Selectivity ratio (Homo sapiens [11]) | Kb [12] [nM] | pKb [12] | Selectivity ratio (Homo sapiens [13]) | also measured |
| --- | --- | --- | --- | --- | --- | --- | --- | --- | --- | --- | --- | --- | --- | --- | --- | --- | --- | --- | --- | --- |
| COc1cc2c3c(c1OC)-c1ccccc1C[C@H]3N(C)CC2 | 1 | 165 | 6.78 | 36.4 | 7.44 | 37.8 | 7.31 to 7.42 | 0.6 | 1 | 65.3 | 7.18 to 7.26 | 60.6 | 7.22 | 0.5 | 4 | 3 | 31 | 7.51 | 2 |  |
| COc1cc2c3c(c1OC)-c1ccccc1C[C@@H]3N(C)CC2 | 1 | 116 | 6.94 | 30.9 | 7.51 | 67.1 | 6.91 to 7.17 | 0.4 | 1 | 84.3 | 6.85 to 7.07 | 316 | 6.5 | 0.5 | 2 | 0.4 | 41.7 | 7.38 | 5 |  |
| CN1CCc2cc3c(c4c2[C@@H]1Cc1ccccc1-4)OCO3 | 1 | 92.2 | 7.04 | 76.9 | 7.12 | 86 | 6.62 to 7.07 | 2 | 3 | 42.9 | 7.06 to 7.37 | 154 | 6.81 | 2 | 1 | 0.6 | 92.7 | 7.03 | 2 |  |
| CN1CCc2cc3c(c4c2[C@H]1Cc1ccccc1-4)OCO3 | 6 | 46 | 7.34 | 15.1 | 7.82 | 338 | 6.38 to 6.47 | 1 | 32 | 10.8 | 7.88 to 7.97 | 266 | 6.57 | 8 | 0.1 | 0.2 | 84 | 7.08 | 0.8 | Selectivity ratio (Homo sapiens [14]): 18 to 32; Selectivity ratio (Homo sapiens [15]): 3 to 4; Ki [16]: 631 nM; Ki [17]: 3160 nM; Ki [18]: 251 nM; Selectivity ratio (Homo sapiens [19]): 18 to 32; Selectivity ratio (Homo sapiens [20]): 3 to 4; Selectivity ratio (Homo sapiens [21]): 18 to 32 |
